This note sets out measurements from ChEMBL document CHEMBL3877315, “Synthesis, biological evaluation and molecular docking analysis of 2-phenyl-benzofuran-3-carboxamide derivatives as potential inhibitors of Staphylococcus aureus Sortase A” (Bioorg Med Chem, 2017).

A short description of this test: Inhibition of Staphylococcus aureus Sortase A delta 59 mutant using Abz-LPATG-Dnp as substrate preincubated for 1 hr followed by substrate addition measured after 30 mins by HPLC method. Put shortly:
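His6-tagged SrtA59 expressed from pET28 in E. coli, IPTG-induced, Ni-NTA purified. Enzyme 5 µM was pre-incubated with inhibitor in DMSO (final 12.5~200 µM) for 1 h at 37 °C in 50 mM Tris-HCl pH 7.5, 150 mM NaCl, 5 mM CaCl₂, 0.05% Tween 20. Abz-LPATG-Dnp added at 10 µM final; stopped with HCl. G-Dnp peak area read at 355 nm by reverse-phase HPLC and compared with no-inhibitor control. IC50 taken at 50% decrease; three repeats.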
Usually IC50 stands for the concentration that inhibits the measured activity by half. Regarding `CC(C)CNC(=O)c1c(-c2ccc(COC(=O)c3ccc([N+](=O)[O-])c(O)c3)cc2)oc2ccccc12`, the IC50 was determined as 60.6 µM.

`COc1cc(OC)cc(C(=O)OCc2ccc(-c3oc4ccccc4c3C(=O)NCC(C)C)cc2)c1`: the concentration for half-maximal inhibition (IC50) came out at 62 µM. Then `CC(C)CNC(=O)c1c(-c2ccc(COC(=O)/C=C/c3ccc(O)cc3)cc2)oc2ccccc12`, with 158 µM; and `CC(C)CNC(=O)c1c(-c2ccc(COC(=O)c3cccc(O)c3)cc2)oc2ccccc12`, with 50.6 µM. The compound `CC(C)CNC(=O)c1c(-c2ccc(COC(=O)c3ccc(F)cc3)cc2)oc2ccccc12` gave an IC50 greater than 200 µM. As for `CC(C)CNC(=O)c1c(-c2ccc(COc3ccc(Cl)cc3)cc2)oc2ccccc12`, the IC50 is greater than 200 µM. Then `CC(C)CNC(=O)c1c(-c2ccc(COC(=O)c3ccc(N)cc3)cc2)oc2ccccc12`, with 52.3 µM; and `CC(C)CNC(=O)c1c(-c2ccc(COC(=O)c3ccc(O)cc3O)cc2)oc2ccccc12`, with 57 µM. `CC(C)CNC(=O)c1c(-c2ccc(COC(=O)Cc3ccc(O)c(O)c3)cc2)oc2ccccc12` showed an IC50 of 30.8 µM. For the compound `CC(C)CNC(=O)c1c(-c2ccc(COC(=O)Cc3ccc([N+](=O)[O-])cc3)cc2)oc2ccccc12`, the IC50 is greater than 200 µM.

The compound `CC(C)CNC(=O)c1c(-c2ccc(COc3cccc(C=O)c3)cc2)oc2ccccc12` gave an IC50 of 89 µM. Take `COc1cc(C(=O)OCc2ccc(-c3oc4ccccc4c3C(=O)NCC(C)C)cc2)cc(OC)c1OC`: the IC50 came to 55.2 µM. Compound `CC(C)CNC(=O)c1c(-c2ccc(COC(=O)c3ccc(O)c(O)c3)cc2)oc2ccccc12` yielded an IC50 of 39.6 µM. As to `CC(=O)c1cccc(OCc2ccc(-c3oc4ccccc4c3C(=O)NCC(C)C)cc2)c1`, 148 µM corresponded to half-maximal inhibition (IC50). Then `CC(C)CNC(=O)c1c(-c2ccc(COC(=O)Cc3ccc(C(F)(F)F)cc3)cc2)oc2ccccc12`, with greater than 200 µM. `CC(C)CNC(=O)c1c(-c2ccc(COc3ccc(C#N)cc3)cc2)oc2ccccc12` returned an IC50 of 97 µM. In turn, `CC(C)CNC(=O)c1c(-c2ccc(COC(=O)c3ccc(S)cc3)cc2)oc2ccccc12` showed an IC50 of 89.1 µM. For `CCCCNC(=O)c1c(-c2ccc(COC(=O)c3ccc(O)cc3)cc2)oc2ccccc12`, the IC50 turned out to be 186 µM. For `CC(C)CNC(=O)c1c(-c2ccc(COc3ccc(CO)cc3)cc2)oc2ccccc12` the value was 121 µM.

For `CC(C)CNC(=O)c1c(-c2ccc(COC(=O)c3ccccc3[N+](=O)[O-])cc2)oc2ccccc12`, the IC50 was greater than 200 µM. Turning to `CCCCNC(=O)c1c(-c2ccc(COc3ccc(C(=O)OC)cc3)cc2)oc2ccccc12`, the concentration for half-maximal inhibition (IC50) is greater than 200 µM. As for `CC(C)CNC(=O)c1c(-c2ccc(COC(=O)Cc3ccc(O)cc3)cc2)oc2ccccc12`, the IC50 was found to be 84 µM. In the case of `CC(C)CNC(=O)c1c(-c2ccc(COC(=O)c3ccccc3O)cc2)oc2ccccc12`, the IC50 is 76.4 µM. The compound `CC(C)CNC(=O)c1c(-c2ccc(COC(=O)c3ccc(N(C)C)cc3)cc2)oc2ccccc12` displayed an IC50 greater than 200 µM. The compound `Cc1ccc(OCc2ccc(-c3oc4ccccc4c3C(=O)NCC(C)C)cc2)cc1` showed a 50% inhibitory concentration (IC50) greater than 200 µM.

`CC(C)CNC(=O)c1c(-c2ccc(COc3ccc(S(C)(=O)=O)cc3)cc2)oc2ccccc12` registered an IC50 of 132 µM. Then `CC(C)CNC(=O)c1c(-c2ccc(COC(=O)Cc3ccccc3O)cc2)oc2ccccc12`, with 89 µM. `CC(C)CNC(=O)c1c(-c2ccc(COC(=O)c3ccc(O)cc3)cc2)oc2ccccc12`: inhibition was half-maximal at 43 µM (IC50). As to `CCCCNC(=O)c1c(-c2ccc(COC(=O)c3ccc(O)c(O)c3)cc2)oc2ccccc12`, the midpoint of inhibition, the IC50, lay at 66 µM.

For the compound `CC(=O)Nc1ccc(OCc2ccc(-c3oc4ccccc4c3C(=O)NCC(C)C)cc2)cc1`, it took 171 µM to reach half-maximal inhibition (IC50). `CC(C)CNC(=O)c1c(-c2ccc(COC(=O)c3ccccc3)cc2)oc2ccccc12` showed an IC50 of 158 µM. For `CC(C)CNC(=O)c1c(-c2ccc(COC(=O)Cc3cccc(C(F)(F)F)c3)cc2)oc2ccccc12` the value was greater than 200 µM; for `CC(=O)Nc1cccc(OCc2ccc(-c3oc4ccccc4c3C(=O)NCC(C)C)cc2)c1`, 148 µM; for `CCCCNC(=O)c1c(-c2ccc(COc3ccc(S(C)(=O)=O)cc3)cc2)oc2ccccc12`, greater than 200 µM. Then `CC(C)CNC(=O)c1c(-c2ccc(COc3cccc(O)c3)cc2)oc2ccccc12`, with 86.4 µM; and `CC(C)CNC(=O)c1c(-c2ccc(COC(=O)Cc3cccc(O)c3)cc2)oc2ccccc12`, with 76.3 µM. Compound `CC(C)CNC(=O)c1c(-c2ccc(COC(=O)c3cc(O)cc(O)c3)cc2)oc2ccccc12` yielded an IC50 of 34.5 µM.

In the case of Para-Hydroxymercuribenzoic acid, the midpoint of inhibition, the IC50, lay at 130 µM.
